EP2 antag: blocks the human prostaglandin E2 receptor EP2. 260,000 tested, 0.52% active. C6 glioma cells expressing human EP2, cAMP TR-FRET; cells stimulated with saturating PGE2. P43116. inhibition, % at 25 µM. AID 1422;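 active = percent inhibition above 40 after rounding to a whole number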;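 also: rat C6 glioma host cells with rolipram phosphodiesterase inhibitor present; the protocol text gives 20 µM as final concentration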
Target sequence (P43116 whole entry, looked up): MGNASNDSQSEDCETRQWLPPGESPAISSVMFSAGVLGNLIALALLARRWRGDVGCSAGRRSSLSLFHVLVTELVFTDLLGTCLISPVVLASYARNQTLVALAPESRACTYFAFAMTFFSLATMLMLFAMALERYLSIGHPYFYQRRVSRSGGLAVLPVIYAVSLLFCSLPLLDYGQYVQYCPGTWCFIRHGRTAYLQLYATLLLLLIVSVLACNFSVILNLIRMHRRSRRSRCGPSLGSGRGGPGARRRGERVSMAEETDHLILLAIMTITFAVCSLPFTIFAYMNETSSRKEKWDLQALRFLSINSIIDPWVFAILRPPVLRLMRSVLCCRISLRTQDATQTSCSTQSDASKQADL
EP2 mod: modulates human prostaglandin E2 receptor EP2 signaling; induction, % at 25 µM; EP2-expressing cells, cAMP HTRF FRET, PGE2 co-stimulation; P43116; AID 940; 260,000 tested, 0.83% active;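 active = compounds whose cAMP rise, as percent of the full-agonist control response, exceeds 60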;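 also: rat C6 glioma line stably carrying human EP2 under a CMV promoter; the protocol text gives 20 µM as final concentration; 100% = response of wells given 1 µM PGE2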
NPY Y2 blocker: antagonists of human neuropeptide Y receptor Y2. NPY-Y2 expressing cells, antagonist mode. 140,000 tested, 0.99% active. inhibition, % at 2.7 µM; in the data active = inhibition above about 17%;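 also: 0% = vehicle with agonist challenge and 100% = reference antagonist with challenge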
NPY1 pot ag: potentiates or activates human NPY-Y1 receptor; P25929; NPY-Y1 expressing cells, potentiator/agonist activation; activation, % at 3.6 µM; 220,000 tested, 0.37% active; in the data active = activation above about 33%, passing the limit was not always enough;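 also: cells stimulated with NPY at EC10 then isoproterenol at EC100; 0% = low agonist plus stimulus and 100% = saturating agonist plus stimulus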
NPY-Y2 PAM-ag: potentiates or activates human NPY-Y2 receptor. P49146. activation, % at 3.6 µM. 220,000 tested, 0.45% active. cells expressing NPY-Y2, potentiator/agonist read-out; in the data active = activation above about 27%;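 also: cells stimulated with NPY near EC25 plus isoproterenol at EC100; 0% = vehicle plus submaximal agonist and 100% = vehicle plus saturating agonist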
NPY-Y1 antag: blocks the human neuropeptide Y Y1 receptor; P25929; HEK293-CNG Y1 cells, membrane potential fluorescence; NPY at EC95, then isoproterenol; inhibition, % at 3.6 µM; 200,000 tested, 1% active; AID 1040;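 active = inhibition above the campaign mean inhibition of all tested compounds plus 3 SD, cut at about 20% in these data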;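 also: 0% = DMSO wells given NPY plus isoproterenol and 100% = isoproterenol alone without NPY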
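Material: HEK293 Y1/CNG channel cell line | Also added: NPY (25 nM), isoproterenol (1 µM), Ro 20-1724 (25 µM) | Compound: One concentration, 3.6 µM, in 0.4% DMSO | Schedule: 3 h dye uptake, 1 h room-temperature compound, 45 min post-isoproterenol | Signal: Membrane-potential fluorescent dye readout | Read-out: % inhibition of NPY effect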
Numbers without * were called inactive; . = not tested or not shown; ! = not active in a repeat. A selection: hits, their analogues and other compounds. The true share with any hit is near 2.8%.

SMILES	EP2 antag	EP2 mod	NPY Y2 blocker	NPY1 pot ag	NPY-Y2 PAM-ag	NPY-Y1 antag
O=c1ccc(-c2nc3ccccc3n2Cc2ccccc2Cl)c[nH]1	4	4	.	-7	-17	0
Cn1c(=O)[nH]c(=O)c2c1nc(NCCOCCO)n2Cc1ccccc1Cl	9	-34	.	.	.	.
CC1NC(=O)NC1CCCCCC(=O)Nc1ccc(F)cc1 (stereo not drawn)	13	-17	.	5	7	0
C[C@@H](Cn1nnc2ccccc21)NC(=O)c1ccc(Cn2cccn2)o1	10	-2	.	.	.	.
CC1CCN(C(=O)Cn2c(SCC(=O)N3CCCCC3C)nc3ccccc32)CC1 (stereo not drawn)	7	-4	.	.	.	.
Cc1cc(C)cc(NC(=S)NCCN(C2CCCCC2)C2CCCC2)c1	7	-8	.	-14	-21	21*
O=C(OCc1nnc(-c2ccccc2)o1)c1ccc(Cl)cc1	4	-12	.	8	-16	10
COc1ccc(N=c2oc3ccccc3cc2C(=O)NCc2ccco2)cc1	11	78*	.	.	.	.
O=C(O)c1c2c(c(O)c3c1CN(C1CCCCC1)CO3)OCN(C1CCCCC1)C2	61*	-4	.	.	.	.
Cc1ccc(OCC2COS(=O)O2)cc1 (stereo not drawn)	10	-8	.	.	.	.
CC1(C)C2CCC(C2)C1(C)NC(=O)CN1C(=O)[C@@H]2CCCN2C(=O)c2ccccc21 (stereo partly drawn)	8	-27	.	.	.	.
CC(=O)Nc1ccc2sc(C)nc2c1	13	8	.	2	7	.
COc1cc(NS(=O)(=O)c2ccc(NC(=S)NC(=O)c3sc4ccccc4c3Cl)cc2)ncn1	52*	-9	2	-12	3	3
Cc1nc2c(c(=O)[nH]1)CN(C(=O)CC1c3ccccc3Oc3ccccc31)CC2	.	-28	.	.	.	.
CC(C)(C)NCC(O)CON=C1c2ccccc2-c2ccccc21 (stereo not drawn)	5	-43	.	104*	100*	-5
C=CCn1c(SCCN2C(=O)c3ccccc3C2=O)nc2scc(-c3ccccc3)c2c1=O	66*	-5	-3	4	-19	-3
CCC(C)N=Cc1c(Nc2ccccc2)nc2c(C)cccn2c1=O (stereo not drawn)	0	66*	.	-26	-17	.
Cc1cc(C)c2cc(C#N)c(N3CCCN(C(=S)NCC4CCCO4)CC3)nc2c1 (stereo not drawn)	9	15	.	.	.	.
Cc1cc(C(F)F)n2ncc(C(=O)N3C4CCC3CC(c3ccc(F)cc3)C4)c2n1 (stereo not drawn)	.	-8	.	.	.	.
O=[N+]([O-])c1ccc(N(c2ccccc2)c2ccccc2)cc1	7	61*	4	2	-1	-6
Cc1cccc(/C(N)=N/OC(=O)CCCN2C(=O)c3ccccc3C2=O)c1	0	-7	8	-30	-18	29*
C[C@@]12CC[C@H]3c4ccc(O)cc4CC[C@@H]3[C@H]1CC[C@H]2OC(=O)CCc1ccccc1	42*	23	.	.	.	.
CCn1c(SCC(=O)N2CCCc3ccccc32)nnc1-c1ccc(Cl)cc1	10	7	.	.	.	.
CCOC(=O)Cn1c(=O)oc2cc(S(=O)(=O)Nc3c(C)cc(C)cc3C)ccc21	15	3	0	38*	24	-8
COc1ccc(C(=O)CSc2nnc(-c3ccoc3C)n2Cc2ccco2)cc1	10	12	.	.	.	.
SMILES	EP2 antag	EP2 mod	NPY Y2 blocker	NPY1 pot ag	NPY-Y2 PAM-ag	NPY-Y1 antag
O=C(Nc1cccc(C(F)(F)F)c1)c1cc(-c2ccc(F)cc2)on1	9	20	24*	-22	-4	22*
Cc1ccc(-c2oc3ncnc(N)c3c2-c2ccc(C)cc2)cc1	5	61*	1	-20	-33	4
CCc1nn(CC(=O)NCc2ccccc2F)c(=O)c2cc3ccsc3n12	.	20	.	.	.	.
COc1cccc(C2C=C(c3ccc(Br)s3)Nc3ncnn32)c1OC (stereo not drawn)	112*	-43	3	-2	-6	8
Cc1ccc2cc(CN(CCCO)C(=S)Nc3ccc(F)cc3)c(=O)[nH]c2c1	17	-47	.	.	.	.
Fc1ccc(C(c2nnnn2CCc2ccccc2)N2CCCc3ccccc32)cc1 (stereo not drawn)	15	31	38*	-6	5	27*
Cc1cccc(-n2c(-c3ccco3)nn(CC(N)=O)c2=O)n1	3	-17	.	.	.	.
COc1ccc(-c2ccc(=O)n(CC3CCN(C(=O)c4ccc(F)cc4F)CC3)n2)cc1	.	-53	.	.	.	.
CCC(C)(C(=O)NC1CCCCC1)N(CC1CCCO1)C(=O)Cc1cccs1 (stereo not drawn)	8	12	.	0	5	21*
O=C(C1CC1)N1CCC(n2cnc3cc(F)ccc32)CC1	10	-27	.	.	.	.
Cc1nc2ccc(NC(=O)c3ccncc3)cc2s1	14	-23	.	.	.	.
CC(C)C(=O)c1cn(CC(=O)Nc2ccc(F)cc2)c2ccccc12	9	-57	.	.	.	.
CCc1cc2cc3c(cc2nc1SCC(=O)Nc1cc(OC)cc(OC)c1)OCO3	12	69*	.	.	.	.
CCOc1ccc2c(C)cc(=O)oc2c1OCC	7	45	-3	-9	-7	9
Cc1cc2c(cc3c(=O)n(CC(=O)NCc4ccc(F)cc4)nc(C)n32)s1	.	-5	.	.	.	.
Cc1ccc2[nH]c(=O)c(CN(Cc3nnnn3C3CCCCC3)C3CCCCC3)cc2c1	5	69*	.	.	.	.
COc1ccccc1NC(=O)CSc1nnc(-c2ccc(Cl)cc2)n1C	5	-33	.	.	.	.
CCOc1cccc2sc(NN)nc12	7	-17	.	38*	32	-9
COc1ccccc1NC(=O)N(Cc1cccs1)Cc1cc2cc(OC)c(OC)cc2[nH]c1=O	11	-9	.	.	.	.
CCCn1c(=O)c(C(=O)NCCCCl)c(O)c2ccccc21	19	70*	.	.	.	.
CCN(CC)C(=O)CSc1nc(-c2ccccc2)ccc1C#N	14	16	.	2	4	-4
COC(=O)CSc1ccc(-c2nc3ccc(C)cc3[nH]2)cn1	59*	-22	5	-14	-16	7
C=CCSc1nc2ccccc2c(=O)n1C1CCOC(C)(C)C1 (stereo not drawn)	5	76*	.	-7	-6	.
CN(C)CCCc1c2ccccc2nc2ccc(Cl)cc12	58*	2	.	.	.	.

Assay outcomes: PubChem, several laboratories
